Results as given in ChEMBL document CHEMBL2424615, “Design, synthesis, and characterization of novel tetrahydropyran-based bacterial topoisomerase inhibitors with potent anti-gram-positive activity” (J Med Chem, 2013).

Columns and labels:
Moraxella catarrhalis = experiment: Antibacterial activity against Moraxella catarrhalis clinical isolate assessed as growth inhibition by broth microdilution method; assay type: functional
[1] = Fraction unbound in Wistar rat plasma at 0.5 mg/kg, iv and 1 mg/kg, po; assay type: ADME, organism-based
Enterococcus faecium = experiment: Antibacterial activity against vancomycin-resistant Enterococcus faecium clinical isolate assessed as growth inhibition by broth microdilution method; assay type: functional
[2] = Clearance in Wistar rat at 0.5 mg/kg, iv; assay type: ADME, organism-based; parameters: dose 0.5 mg/kg, route intravenous; conditions: in vivo
How it was run: (§1)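 Male Wistar rats (n = 3) dosed by iv bolus (0.5 or 1 mg/kg) or orally (1 or 10 mg/kg); iv vehicles included pH 4.5 aqueous solution, 5% DMSO in water, or 10% PG/10% PEG400 in water pH 7; oral as pH 5.6 aqueous suspension or microsuspension in 7.5% modified gelatin. Blood sampled by preimplanted catheter over 24 h; plasma by LC-MS/MS, LOQ 1.5 ng/mL.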

[3] = AUC in Wistar rat at 0.5 mg/kg, iv; assay type: ADME, organism-based; parameters: dose 0.5 mg/kg, route intravenous; conditions: plasma; how it was run: as §1
[4] = Inhibition of wild type Escherichia coli ATCC 25922 DNA gyrase subunit 2GyrA/2GyrB assessed as pBR322 supercoiling after 1 hr
[5] = Intrinsic clearance in mouse liver microsomes at 1 uM; assay type: ADME, Microsome; conditions: read-out: CLH
Staphylococcus aureus [6] = experiment: Antistaphylococcal activity against Staphylococcus aureus DSM 11823 in neutropenic NMRI mouse thigh infection model assessed as reduction of log10cfu in thigh at 40 mg/kg, sc measured after 6 hrs; assay type: functional; conditions: route subcutaneous
How it was run: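 Mice made neutropenic with ip cyclophosphamide, 150 mg/kg on day -4 and 100 mg/kg on day -1. Log-phase S. aureus (A580 0.3-0.9), 0.05 ml inoculum given im into both thighs 2 h before sc dosing in 5% mannitol in water at 10 ml/kg. Thighs homogenized, serially diluted and plated for CFU 6 h post infection.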

Rattus norvegicus = experiment: Unbound clearance in Wistar rat at 0.5 mg/kg, iv and 1 mg/kg, po; assay type: ADME, organism-based; conditions: in vivo; how it was run: as §1
Streptococcus pyogenes = experiment: Antibacterial activity against Streptococcus pyogenes clinical isolate assessed as growth inhibition by broth microdilution method; assay type: functional
Topoisomerase IV = Topoisomerase IV (Staphylococcus aureus, UniProt P0C1S7+P0C1U9); experiment: Inhibition of wild type Staphylococcus aureus ATCC 29213 topoisomerase-4 subunit 2GrlA/2GrlB assessed as pBR322 relaxation after 1 hr; assay type: protein-complex assay
Staphylococcus aureus [7] = experiment: Antibacterial activity against wild type Staphylococcus aureus ATCC 29213 assessed as growth inhibition by broth microdilution method; assay type: functional
Haemophilus influenzae = experiment: Antibacterial activity against Haemophilus influenzae clinical isolate assessed as growth inhibition by broth microdilution method; assay type: functional
Staphylococcus aureus [8] = experiment: Spontaneous resistance frequency for Staphylococcus aureus ATCC 25923 at 4 times MIC to 16 times MIC after 48 hrs relative to NXL-101; assay type: functional
How it was run: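 Incubated 48 h at 37 °C. Frequency calculated as resistant colonies divided by viable bacteria plated, with the viable count taken on drug-free agar.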

DNA gyrase = DNA gyrase (Staphylococcus aureus, UniProt P0A0K8+P20831); experiment: Inhibition of wild type Staphylococcus aureus DNA gyrase subunit 2GyrA/2GyrB assessed as pBR322 supercoiling after 1 hr; assay type: protein-complex assay
[9] = Inhibition of wild type Escherichia coli ATCC 25922 DNA topoisomerase-4 subunit 2ParC/2ParE assessed as pBR322 relaxation after 1 hr
Staphylococcus aureus [10] = experiment: Antibacterial activity against NXL-101-resistant Staphylococcus aureus A-234 harboring DNA gyrase subunit A D83N mutant assessed as growth inhibition by broth microdilution method; assay type: functional
Streptococcus agalactiae = experiment: Antibacterial activity against Streptococcus agalactiae clinical isolate assessed as growth inhibition by broth microdilution method; assay type: functional
Streptococcus pneumoniae [11] = experiment: Antibacterial activity against Streptococcus pneumoniae clinical isolate assessed as growth inhibition by broth microdilution method; assay type: functional
[12] = Intrinsic clearance in human liver microsomes at 1 uM; assay type: ADME, Microsome; conditions: read-out: CLH
Staphylococcus aureus [13] = experiment: Antistaphylococcal activity against Staphylococcus aureus DSM 11823 assessed as growth inhibition by broth microdilution method; assay type: functional
Escherichia coli = experiment: Antibacterial activity against wild type Escherichia coli ATCC 25922 assessed as growth inhibition by broth microdilution method; assay type: functional
[14] = Oral bioavailability in Wistar rat at 1 mg/kg; assay type: ADME, organism-based; conditions: in vivo; how it was run: as §1
[15] = Half life in Wistar rat at 0.5 mg/kg, iv and 1 mg/kg, po; assay type: ADME, organism-based; conditions: in vivo; how it was run: as §1
[16] = AUC in Wistar rat at 1 mg/kg, po; assay type: ADME, organism-based; parameters: dose 1 mg/kg, route oral; conditions: plasma; how it was run: as §1
Pseudomonas aeruginosa = experiment: Antibacterial activity against wild type Pseudomonas aeruginosa ATCC 27853 assessed as growth inhibition by broth microdilution method; assay type: functional
Staphylococcus aureus [17] = experiment: Antibacterial activity against fluoroquinolone-resistant Staphylococcus aureus clinical isolate assessed as growth inhibition by broth microdilution method; assay type: functional
[18] = Intrinsic clearance in rat liver microsomes at 1 uM; assay type: ADME, Microsome; conditions: read-out: CLH
Staphylococcus aureus [19] = experiment: Antibacterial activity against methicillin-resistant Staphylococcus aureus clinical isolate assessed as growth inhibition by broth microdilution method; assay type: functional
[20] = test system: Staphylococcus epidermidis; experiment: Antibacterial activity against Staphylococcus epidermidis clinical isolate assessed as growth inhibition by broth microdilution method; assay type: functional
[21] = Volume of distribution at steady state in Wistar rat at 0.5 mg/kg, iv and 1 mg/kg, po; assay type: ADME, organism-based; conditions: in vivo, read-out: Vdss; how it was run: as §1
Enterococcus faecalis = experiment: Antibacterial activity against Enterococcus faecalis clinical isolate assessed as growth inhibition by broth microdilution method; assay type: functional
Streptococcus pneumoniae [22] = experiment: Antibacterial activity against wild type Streptococcus pneumoniae ATCC 49619 assessed as growth inhibition by broth microdilution method; assay type: functional
hERG (KCNH2) = hERG (KCNH2) (Homo sapiens, UniProt Q12809); experiment: Inhibition of human ERG expressed in CHO cells at 10 uM after 3 mins by patch clamp assay relative to control; assay type: cell-based; conditions: CHO cells that express human ERG

`COc1ccc2ncc(F)c([C@@H](O)[C@H](O)[C@@H]3CC[C@@H](NCc4cc5c(cn4)OCCS5)CO3)c2n1` gave an MIC50 (Moraxella catarrhalis) of 0.03 µg/mL, an MIC90 (Moraxella catarrhalis) of 0.125 µg/mL and a fraction unbound [1] of 0.017. For the same compound, the MIC50 (Enterococcus faecium) was 0.25 µg/mL, the MIC90 (Enterococcus faecium) was 1 µg/mL and the clearance [2] was 8.7 mL/min/kg. The AUC [3] was 959 ng·h/mL, the IC50 [4] was 8 µM and the microsomal CLint at 1 µM [5] was 291 µL/min/mg. For the same compound, the log10cfu (Staphylococcus aureus [6]) was 1, the CL free (Rattus norvegicus) was 512 mL/min/kg and the MIC50 (Streptococcus pyogenes) was 0.03 µg/mL. It also gave an MIC90 (Streptococcus pyogenes) of 0.06 µg/mL, an IC50 (Topoisomerase IV) of 8 µM and an MIC (Staphylococcus aureus [7]) of at most 0.015 µg/mL. For the same compound, the MIC50 (Haemophilus influenzae) was 0.5 µg/mL, the MIC90 (Haemophilus influenzae) was 4 µg/mL and the “fold change (FC)” value (Staphylococcus aureus [8]) was 10. The IC50 (DNA gyrase) was 0.03 µM, the IC50 [9] was 0.125 µM and the MIC (Staphylococcus aureus [10]) was 2 µg/mL. It also gave an MIC50 (Streptococcus agalactiae) of 0.25 µg/mL, an MIC90 (Streptococcus agalactiae) of 0.5 µg/mL and an MIC50 (Streptococcus pneumoniae [11]) of 0.06 µg/mL. The MIC90 (Streptococcus pneumoniae [11]) was 0.125 µg/mL, the microsomal CLint at 1 µM [12] was 30 µL/min/mg and the MIC (Staphylococcus aureus [13]) was 0.06 µg/mL. The MIC (Escherichia coli) was 8 µg/mL, the bioavailability [14] was 41% and the half-life [15] was 3 h. For the same compound, the AUC [16] was 776 ng·h/mL, the MIC (Pseudomonas aeruginosa) was over 8 µg/mL and the MIC50 (Staphylococcus aureus [17]) was at most 0.015 µg/mL. It also gave an MIC90 (Staphylococcus aureus [17]) of 0.03 µg/mL, a microsomal CLint at 1 µM [18] of 344 µL/min/mg and an MIC50 (Staphylococcus aureus [19]) of at most 0.015 µg/mL. The MIC90 (Staphylococcus aureus [19]) was 0.03 µg/mL, the MIC50 [20] was 0.06 µg/mL and the MIC90 [20] was 0.25 µg/mL. The Vd [21] was 1 L/kg, the MIC50 (Enterococcus faecalis) was 0.5 µg/mL and the MIC90 (Enterococcus faecalis) was 0.5 µg/mL. The MIC (Streptococcus pneumoniae [22]) was at most 0.015 µg/mL and the inhibition at 0.05 h, 10 µM (hERG (KCNH2)) was 19%.
